Data published in ChEMBL document CHEMBL4814039, “Identification of non-covalent SARS-CoV-2 main protease inhibitors by a virtual screen of commercially available drug-like compounds” (Bioorg Med Chem Lett, 2021).

Target: Replicase polyprotein 1ab (Severe acute respiratory syndrome coronavirus 2) (UniProt P0DTD1)
Assay: Inhibition of SARS-CoV-2 main protease at 50 uM using Dabcy1-KTSAVLQSGFRKM-E-Edans-NH2 as substrate incubated for 10 mins followed by substrate addition by FRET assay relative to control
Method in brief: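 Mpro, 0.5 µM final, in pH 7.3 buffer (20 mM Tris-HCl, 100 mM NaCl, 1 mM EDTA, 1 mM DTT) preincubated with compound (50 µM final, from DMSO stock) at 37 °C for 10 min. Reaction started with FRET substrate solution at 20 µM. Read ex 360/em 460 nm. Inhibition is from the initial linear ΔRFU/s versus a DMSO-only control. Triplicate, mean ± SD.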

Cc1cccc(Nc2nc(C(=O)N3CCc4ccccc43)nc3ccccc23)c1
inhibition: 45.7%

Cc1cc(C)nc(-n2nc(C)c3c2NC(=O)C[C@@H]3c2ccc3ccccc3c2)n1
inhibition: 7.54%

Cn1c2ccccc2c(=O)c2c1nc(Cc1ccccc1)n1c3ccccc3nc21
inhibition: 7.42%

O=c1oc2ccccc2c(O)c1[C@H]1c2ncccc2-c2c1c(=O)oc1ccccc21
inhibition: 8.23%

CC1=NN(c2ccc3ccccc3c2)C(=O)/C1=C1/C(=O)Nc2ccc(Cl)cc21
inhibition: 16.6%

O=C(NCc1ccc2c(c1)OCO2)c1ccc2nc3[nH]c4ccccc4c3nc2c1
inhibition: 35.6%

Cc1cccc2cc(-c3c4cn[nH]c4nc4c3oc3c(O)c(O)ccc34)c(=O)[nH]c12
inhibition: 76.6%

Cc1ccc(-n2nc(C)c3c(C)cc(OCc4ccc5nonc5c4)nc32)cc1
inhibition: 5.26%

O=C(CN1C(=O)c2ccccc2N2C(=O)c3ccccc3[C@H]12)Nc1cccc(O)c1
inhibition: 5.21%

O=C1C[C@H](c2ccc(Cl)cc2)N2N=C(N3C(=O)[C@H]4CCCC[C@H]4C3=O)NC2=N1
inhibition: 8.84%

Fc1ccc([C@H]2Oc3ccccc3[C@H]3CC(c4ccc5c(c4)OCO5)=NN32)cc1
inhibition: 6.87%

O=C(c1cc2nccc(-c3ccc4ccccc4c3)n2n1)N1CCN2CCC[C@H]2C1
inhibition: 9.38%

CC(=O)N1N=C(c2cc(-c3ccccc3)nc3ccccc23)O[C@H]1c1ccccc1
inhibition: 14.3%

Cc1cccc2[nH]c([C@H]3CCCN(C(=O)c4nc5ccccn5c4F)C3)nc12
inhibition: 11.1%

O=C(c1ccc2ccccc2n1)N1CCc2c(nc(-c3ccccc3)[nH]c2=O)C1
inhibition: 1.16%

Cn1c2ccccc2c2cc([C@@H]3N[C@H](C(=O)O)Cc4c3[nH]c3ccccc43)ccc21
inhibition: 6.54%

Cc1ccc2c(c1)NC1(CCN(C(=O)Cc3ccc(F)cc3)CC1)c1cccn1-2
inhibition: 6.29%
